Data: ChEMBL document CHEMBL5260803, “Discovery of Novel, Orally Bioavailable β-Amino Acid Azaindole Inhibitors of Influenza PB2” (ACS Med Chem Lett, 2017)
Activity calls are given as the source filed them. The calls are words filed in the database; no cut-off is given here.

Assays:
Influenza A virus [1] = test: Antiviral activity against Influenza A virus A/PR/8/34 infected in MDCK cells assessed as reduction in viral RNA level incubated for 20 hrs by bDNA hybridization method; assay type: functional; settings: A/PR/8/34, MDCK
Method in brief: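 Branched-DNA read-out of viral RNA in infected cells. EC90 is the compound concentration at which viral RNA equals 10% of that in control wells.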

[2] = biological target: Polymerase basic protein 2 (Influenza A virus (strain A/Puerto Rico/8/1934 H1N1), UniProt P03428); test: Binding affinity to full length Influenza A virus PB2 cap-binding domain assessed as dissociation constant incubated for 60 mins by fluorescence polarization assay
Polymerase basic protein 2, sequence (P03428 whole entry, the tested form may be a part): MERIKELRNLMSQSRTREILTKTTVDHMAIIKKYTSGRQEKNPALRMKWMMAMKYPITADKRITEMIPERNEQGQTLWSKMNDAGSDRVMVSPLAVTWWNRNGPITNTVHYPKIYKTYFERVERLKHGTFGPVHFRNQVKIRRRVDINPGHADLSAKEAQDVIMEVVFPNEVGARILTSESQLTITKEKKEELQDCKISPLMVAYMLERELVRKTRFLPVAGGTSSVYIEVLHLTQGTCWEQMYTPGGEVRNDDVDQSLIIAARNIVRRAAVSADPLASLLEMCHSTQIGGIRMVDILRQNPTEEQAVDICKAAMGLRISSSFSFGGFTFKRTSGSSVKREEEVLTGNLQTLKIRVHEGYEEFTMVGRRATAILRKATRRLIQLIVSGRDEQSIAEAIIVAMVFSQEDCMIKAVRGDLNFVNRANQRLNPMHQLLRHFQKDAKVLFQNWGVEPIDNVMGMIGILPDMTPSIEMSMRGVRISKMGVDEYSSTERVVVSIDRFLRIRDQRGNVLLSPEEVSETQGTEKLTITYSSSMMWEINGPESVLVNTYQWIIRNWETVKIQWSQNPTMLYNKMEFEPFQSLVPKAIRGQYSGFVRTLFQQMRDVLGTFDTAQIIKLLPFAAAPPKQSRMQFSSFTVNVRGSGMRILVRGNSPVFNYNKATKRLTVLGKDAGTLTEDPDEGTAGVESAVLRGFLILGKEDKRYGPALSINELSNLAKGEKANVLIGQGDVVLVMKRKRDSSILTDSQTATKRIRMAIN
Method in brief: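 Fluorescence polarization competition binding assay against the cap-binding domain of the PB2 subunit, giving Kd.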

[3] = Clearance in rat at 1 mg/kg, iv; assay type: ADME, organism-based; settings: in vivo
[4] = Half-life in rat at 1 mg/kg, iv; assay type: ADME, organism-based; settings: in vivo
[5] = AUC in rat at 3 mg/kg, po; assay type: ADME, organism-based; design: dose 3 mg/kg, route po; settings: in vivo
[6] = AUC in mouse at 30 mg/kg, po; assay type: ADME, organism-based; design: dose 30 mg/kg, route po; settings: in vivo
[7] = Cmax in mouse at 30 mg/kg, po; assay type: ADME, organism-based; design: dose 30 mg/kg, route po; settings: in vivo
Influenza A virus [8] = test: Antiviral activity against oseltamivir sensitive Influenza A virus A/Georgia/17/2006 (H1N1) infected in MDCK cells incubated for 72 hrs by cell protection assay; assay type: functional, organism-based
Method in brief: (§1)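 MDCK cells incubated with test compound and influenza A virus for 72 h. EC50 is the concentration giving 50% cell protection, reported as the mean of N=3. Oseltamivir resistant or sensitive status was assigned by externally validated phenotypic or genetic analysis.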

Influenza A virus [9] = test: Antiviral activity against oseltamivir sensitive Influenza A virus A/[…]/8/34 (H1N1) infected in MDCK cells incubated for 72 hrs by cell protection assay; assay type: functional, organism-based; method in brief: as §1
Influenza A virus [10] = test: Antiviral activity against oseltamivir sensitive Influenza A virus A/Henan/Jinshui/147/2007 (H3N2) infected in MDCK cells incubated for 72 hrs by cell protection assay; assay type: functional, organism-based; method in brief: as §1
Influenza A virus [11] = test: Antiviral activity against oseltamivir sensitive Influenza A virus A/California/07/2009 (H1N1) infected in MDCK cells incubated for 72 hrs by cell protection assay; assay type: functional, organism-based; method in brief: as §1
Influenza A virus [12] = test: Antiviral activity against oseltamivir sensitive Influenza A virus A/Vietnam/1203/2004 (H5N1) infected in MDCK cells incubated for 72 hrs by cell protection assay; assay type: functional, organism-based
Influenza A virus [13] = test: Antiviral activity against Influenza A virus A/PR/8/34 infected in BALB/C mouse model assessed as increase in survival at 10 to 60 mg/kg, po administered twice daily for 10 days from 48 hrs post-infection and measured for 21 days; assay type: functional, organism-based; settings: dose 10-60 mg/kg, time 21.0 day
Method in brief: (§2)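 Male BALB/c mice, 8 per group, inoculated intranasally with mouse-adapted A/PR/8/34 at 5e3 TCID50/mouse. Oral dosing twice daily for 10 days, starting 48 h after infection, at 10, 30 or 60 mg/kg. Survival and body weight were tracked against untreated controls.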

[14] = Toxicity in BALB/C mouse model of influenza infected with Influenza A virus A/PR/8/34 assessed as body weight loss administered orally twice daily for 10 days from 48 hrs post-infection and measured for 21 days; settings: in vivo, po, 504 h, dose 10-60 mg/kg, time 21 day; method in brief: as §2
Influenza A virus [15] = test: Antiviral activity against Influenza A virus A/PR/8/34 infected in BALB/C mouse model assessed as increase in survival at 10 mg/kg, po administered twice daily for 10 days from 48 hrs post-infection and measured for 21 days; assay type: functional, organism-based; settings: time 21.0 day; method in brief: as §2
[16] = Stability in rat S9 fraction assessed as compound remaining at 1 uM; assay type: ADME, subcellular; settings: read-out: Stability
[17] = Stability in human S9 fraction assessed as compound remaining at 1 uM; assay type: ADME, subcellular; settings: read-out: Stability

| SMILES | EC90 (Influenza A virus [1]) | Kd [2] | also measured |
| --- | --- | --- | --- |
| CC(C)(C)[C@@H](CC(=O)O)Nc1nc(-c2c[nH]c3ncc(F)cc23)ncc1F | 30 nM | 3 nM | clearance [3]: 8 mL/min/kg; half-life [4]: 9.9 h; AUC [5]: 3300 ng·h/mL; AUC [6]: 7200 ng·h/mL; Cmax [7]: 11800 ng/mL; EC50 (Influenza A virus [8]): 9 nM; EC50 (Influenza A virus [9]): 14 nM; EC50 (Influenza A virus [10]): 19 nM; EC50 (Influenza A virus [11]): 4 nM; EC50 (Influenza A virus [12]): 4 nM; Activity (Influenza A virus [13]): Active; Activity [14]: Non-Toxic |
| CC(C)[C@@H](CC(=O)O)Nc1nc(-c2c[nH]c3ncc(F)cc23)ncc1F | 590 nM | – | – |
| CCC(C)(C)[C@@H](CC(=O)O)Nc1nc(-c2c[nH]c3ncc(F)cc23)ncc1F | 60 nM | < 3 nM | – |
| CC(C)(C)[C@H](CC(=O)O)Nc1nc(-c2c[nH]c3ncc(F)cc23)ncc1F | > 6650 nM | 150 nM | – |
| CC1([C@@H](CC(=O)O)Nc2nc(-c3c[nH]c4ncc(F)cc34)ncc2F)CC1 | 670 nM | – | – |
| O=C(O)C[C@@H](Nc1nc(-c2c[nH]c3ncc(F)cc23)ncc1F)C1CCC1 | 780 nM | – | – |
| CC(C)(C)[C@@H](CC(=O)O)Nc1nc(-c2c[nH]c3ncc(Cl)cc23)ncc1F | 23 nM | < 3 nM | – |
| CCOC(=O)C1=C[C@@H](OC(CC)CC)[C@H](NC(C)=O)[C@@H](N)C1 | – | – | Activity (Influenza A virus [15]): inactive |
| CCC(CC)C(CC(=O)O)Nc1nc(-c2c[nH]c3ncc(F)cc23)ncc1F (racemic) | 340 nM | – | – |
| CC(C)(C(CC(=O)O)Nc1nc(-c2c[nH]c3ncc(F)cc23)ncc1F)C(F)(F)F (racemic) | 520 nM | – | – |
| CC1([C@@H](CC(=O)O)Nc2nc(-c3c[nH]c4ncc(F)cc34)ncc2F)CCCC1 | 20 nM | < 3 nM | – |
| C[C@](CC(=O)O)(Nc1nc(-c2c[nH]c3ncc(F)cc23)ncc1F)C1CCC1 | 10 nM | < 3 nM | AUC [6]: 6700 ng·h/mL; Cmax [7]: 7400 ng/mL; remaining at 1 µM [16]: 100%; remaining at 1 µM [17]: 94%; Activity (Influenza A virus [13]): Active |
| CC1(C(CC(=O)O)Nc2nc(-c3c[nH]c4ncc(F)cc34)ncc2F)CCCCC1 (racemic) | 120 nM | < 3 nM | – |
| CC(C)(C)[C@H](CC(=O)O)Nc1nc(-c2c[nH]c3ncc(Cl)cc23)ncc1F | > 3300 nM | 200 nM | – |
